In the array DNA melting data of Ke et al. (doi:10.1101/2024.01.08.574731):

Columns and labels:
[1] = folding enthalpy; higher = less favourable; fluorescence melt of hairpins on a sequencing array, two-state fit; conditions: sodium 0.088 M
In short: (§1)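 Folding enthalpy and melting temperature were estimated with bootstrapped two-state fits and combined across four replicates by inverse-variance weighting, with fitted temperatures raised by 9.35 °C to match UV melts. The data were Cy3 fluorescence of library hairpins, with annealed Cy3 and quencher oligos, on a sequenced MiSeq flow cell in 50 mM Na-HEPES pH 8.0, 25 mM NaCl, imaged in 2.5 °C steps up to 60 °C and normalised to pre-quench Cy3 and control constructs.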

[2] = melting temperature; fluorescence melt of hairpins on a sequencing array, two-state fit, raised by 9.35 °C to match UV melts; conditions: sodium 0.088 M
In short: as §1

| Sequence | folding enthalpy [1] | Tm [2] |
| --- | --- | --- |
| GCGGACGTCCGC ((((....)))) | -53.7 kcal/mol | 60.8 °C |
| GCGGACTTCCGC ((((....)))) | -23.2 kcal/mol | 57.4 °C |
| GCGGAGCCCCGC ((((....)))) | -10.7 kcal/mol | 55.8 °C |
| GCGGAGCCCGC ((((...)))) | -11.3 kcal/mol | 49.4 °C |
| GCGGAGCGAAAGCAGCGC (((..((....))..))) | -17.1 kcal/mol | 58 °C |
| GCGGAGCGAAAGCCCTGC ((.(.((....)).).)) | -10.6 kcal/mol | 43.7 °C |
| GCGGAGCGAAAGCTAGGC ((..(((....)))..)) | -9.5 kcal/mol | 41.9 °C |
| GCGGAGCGAAAGCTTAGC ((..(((....)))..)) | -14.1 kcal/mol | 52.3 °C |
| GCGGAGGGAAACTTCCGC (((((.(....).))))) | -35.4 kcal/mol | 57.9 °C |
| GCGGAGTGCCGC ((((....)))) | -13.7 kcal/mol | 57.1 °C |
| GCGGATACCGC ((((...)))) | -25.8 kcal/mol | 57.1 °C |
| GCGGATACGAAAGTACGC (((..(((....)))))) | -27 kcal/mol | 49.4 °C |
| GCGGATGACCGC ((((....)))) | -21.6 kcal/mol | 54.8 °C |
| GCGGATTACCGC ((((....)))) | -20 kcal/mol | 54.9 °C |
| GCGGATTCCCGC ((((....)))) | -20.8 kcal/mol | 55 °C |
| GCGGCACCCCGC ((((....)))) | -24.8 kcal/mol | 53.8 °C |
| GCGGCAGCGAAAGCTCGC (((..(((....)))))) | -11.7 kcal/mol | 51.5 °C |
| GCGGCAGGAAACCACCGC ((((..(....)..)))) | -25.9 kcal/mol | 45.2 °C |
| GCGGCAGGAAACTGCCAC (.(((((....))))).) | -10.8 kcal/mol | 54.6 °C |
| GCGGCAGGAAACTGCTGC ((.((((....)))).)) | -43.2 kcal/mol | 62.9 °C |
| GCGGCCACCGC ((((...)))) | -19.6 kcal/mol | 59.5 °C |
| GCGGCCCACCGC ((((....)))) | -19.6 kcal/mol | 60 °C |
| GCGGCCGAAAGGCCCCGC ((((((....)))..))) | -10.3 kcal/mol | 48.1 °C |
| GCGGCCGAAAGGCTTCGC ((((((....)))..))) | -17.1 kcal/mol | 53.5 °C |
| GCGGCCGCGAAAGCGCGC (((..(((....)))))) | -11.6 kcal/mol | 59.5 °C |

| Sequence | folding enthalpy [1] | Tm [2] |
| --- | --- | --- |
| GCGGCCGGAAACGGCCAC (.(((((....))))).) | -9.59 kcal/mol | 53 °C |
| GCGGCCTCCCGC ((((....)))) | -22.3 kcal/mol | 56.3 °C |
| GCGGCGCGAAAGCGTAGC ((..(((....)))..)) | -26.1 kcal/mol | 65.8 °C |
| GCGGCGCGAAAGCTGCGC (((..((....))..))) | -26.1 kcal/mol | 63.3 °C |
| GCGGCGGTCCGC ((((....)))) | -17.6 kcal/mol | 58.7 °C |
| GCGGCGTACCGC ((((....)))) | -17.2 kcal/mol | 64.7 °C |
| GCGGCGTCGAAAGACCGC (((..(((....)))))) | -27.5 kcal/mol | 54.6 °C |
| GCGGCTAACCGC ((((....)))) | -26.2 kcal/mol | 56.5 °C |
| GCGGCTATCCGC ((((....)))) | -20.1 kcal/mol | 61.2 °C |
| GCGGCTCCCCGC ((((....)))) | -22.1 kcal/mol | 54.8 °C |
| GCGGCTCGAAAGAGCGC (((.(((....)))))) | -20.1 kcal/mol | 68.8 °C |
| GCGGCTGGAAACGGCTGC ((.((.(....).)).)) | -38.5 kcal/mol | 53 °C |
| GCGGCTGGAAACGGTCGC (((.(.(....).).))) | -43.2 kcal/mol | 54 °C |
| GCGGCTGTCCGC ((((....)))) | -28.3 kcal/mol | 57.9 °C |
| GCGGCTTACCGC ((((....)))) | -26.1 kcal/mol | 61.2 °C |
| GCGGGACCCCGC ((((....)))) | -26 kcal/mol | 67.8 °C |
| GCGGGAGACCGC ((((....)))) | -14.4 kcal/mol | 66.3 °C |
| GCGGGATCCGC ((((...)))) | -17.1 kcal/mol | 59.2 °C |
| GCGGGCCCGAAAGGGCGC (((..(((....)))))) | -8.34 kcal/mol | 58 °C |
| GCGGGCCGCCGC ((((....)))) | -15.5 kcal/mol | 61.5 °C |
| GCGGGCGAAAGCCGCCGC ((((((....)))..))) | -11.3 kcal/mol | 61.7 °C |
| GCGGGCGAAAGCCGTCGC ((((((....)))..))) | -17.3 kcal/mol | 54.5 °C |
| GCGGGCGGCCGC ((((....)))) | -42 kcal/mol | 59.1 °C |
| GCGGGCGTCCGC ((((....)))) | -23.6 kcal/mol | 58.6 °C |
